Measured values from different studies.
Lines come from different studies, so protocols differ.
Target: cGMP-dependent protein kinase 2 (PRKG2, Homo sapiens, UniProt Q13237)
Residues used in one study (Q13237 1-762): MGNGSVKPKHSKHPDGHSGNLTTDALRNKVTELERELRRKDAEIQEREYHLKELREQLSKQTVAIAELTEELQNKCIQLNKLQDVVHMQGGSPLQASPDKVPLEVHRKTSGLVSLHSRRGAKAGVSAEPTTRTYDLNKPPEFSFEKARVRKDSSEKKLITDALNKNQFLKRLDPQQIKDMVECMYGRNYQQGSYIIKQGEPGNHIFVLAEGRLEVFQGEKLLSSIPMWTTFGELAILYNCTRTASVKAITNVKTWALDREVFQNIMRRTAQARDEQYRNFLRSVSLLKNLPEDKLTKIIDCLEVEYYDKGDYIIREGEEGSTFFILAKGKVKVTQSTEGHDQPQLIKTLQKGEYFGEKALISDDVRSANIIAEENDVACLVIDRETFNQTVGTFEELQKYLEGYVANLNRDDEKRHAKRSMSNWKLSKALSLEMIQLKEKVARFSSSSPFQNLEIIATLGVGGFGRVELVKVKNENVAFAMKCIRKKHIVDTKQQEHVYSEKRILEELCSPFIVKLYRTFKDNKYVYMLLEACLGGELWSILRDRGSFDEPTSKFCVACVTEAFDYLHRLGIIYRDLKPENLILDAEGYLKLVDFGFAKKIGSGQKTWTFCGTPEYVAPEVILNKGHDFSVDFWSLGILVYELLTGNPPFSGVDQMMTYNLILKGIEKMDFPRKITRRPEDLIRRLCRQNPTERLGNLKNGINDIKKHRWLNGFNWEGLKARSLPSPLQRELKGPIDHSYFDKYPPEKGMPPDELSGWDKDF

SMILES	observed	action	technique	tested at	measurement	result
Cn1cc(-c2cccc(N3CCc4c(sc5c4CC(C)(C)C5)C3=O)c2CO)cc(Nc2ccncn2)c1=O	enzyme activity	inhibitor	–	1 µM	inhibition	2%
Cn1cncc1[C@](O)(COc1ccc(C#N)cc1-c1ccc(OC(F)(F)F)cc1)c1ccc(C#N)cc1	cell-free assay	–	competition with immobilised ligand	1 µM	remaining binding	100%
Cn1cc(-c2cc(F)cc(N3CCn4c(cc5c4CCCC5)C3=O)c2CO)cc(Nc2ccc(N3CCN(C4COC4)CC3)cn2)c1=O	enzyme activity	inhibitor	–	0.1 µM	inhibition	11%
Nc1ncc(-c2nc(N3CCOCC3)nc(N3CCOCC3)n2)c(C(F)F)n1	binding	–	competition with immobilised ligand	10 µM	remaining binding	90%
CC(C)(C)c1cc(C=C(C#N)C#N)cc(Br)c1O	enzyme activity	inhibitor	–	0.5 µM	remaining activity	87.6%
COc1ncccc1-c1cnn2ccc(N3CCN(C(=O)OC(C)C)CC3)nc12	binding	–	competition with immobilised ligand	1 µM	remaining binding	88%
Cc1nn(C)cc1-c1nc2c(N3CCN(Cc4ccc(Cl)cc4)CC3)c(Cl)cnc2[nH]1	binding	–	competition with immobilised ligand	1 µM	remaining binding	92%
O=c1[nH]c2ccccc2n1C1CCN(Cc2ccc(-c3[nH]c4cc5ncnc5cc4nc3-c3ccccc3)cc2)CC1	cell-free assay	–	–	0.5 µM	remaining signal	96.8%
N#CC1(c2ccccn2)CCN(Cc2cc(C(=O)O)c(=O)n3ccccc23)CC1	cell-free assay	–	competition with immobilised ligand	1 µM	remaining binding	95%
